Results published in ChEMBL document CHEMBL1138725, “Discovery of novel 2-(aminoheteroaryl)-thiazole-5-carboxamides as potent and orally active Src-family kinase p56(Lck) inhibitors” (Bioorg Med Chem Lett, 2004).

Key:
[1] = In vitro inhibitory activity against recombinant p56 lck tyrosine kinase expressed as a His-tagged protein in insect cells
How it was run: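 Mean of three separate experiments, with standard deviation within ±10%.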

[2] = […] inhibitory activity against proliferation of normal human peripheral blood T lymphocytes; assay type: functional
[3] = target: T1, Tyrosine-protein kinase JAK3 (Homo sapiens, UniProt P52333); assay: inhibitory activity against Janus kinase 3
T1 sequence (P52333 whole entry): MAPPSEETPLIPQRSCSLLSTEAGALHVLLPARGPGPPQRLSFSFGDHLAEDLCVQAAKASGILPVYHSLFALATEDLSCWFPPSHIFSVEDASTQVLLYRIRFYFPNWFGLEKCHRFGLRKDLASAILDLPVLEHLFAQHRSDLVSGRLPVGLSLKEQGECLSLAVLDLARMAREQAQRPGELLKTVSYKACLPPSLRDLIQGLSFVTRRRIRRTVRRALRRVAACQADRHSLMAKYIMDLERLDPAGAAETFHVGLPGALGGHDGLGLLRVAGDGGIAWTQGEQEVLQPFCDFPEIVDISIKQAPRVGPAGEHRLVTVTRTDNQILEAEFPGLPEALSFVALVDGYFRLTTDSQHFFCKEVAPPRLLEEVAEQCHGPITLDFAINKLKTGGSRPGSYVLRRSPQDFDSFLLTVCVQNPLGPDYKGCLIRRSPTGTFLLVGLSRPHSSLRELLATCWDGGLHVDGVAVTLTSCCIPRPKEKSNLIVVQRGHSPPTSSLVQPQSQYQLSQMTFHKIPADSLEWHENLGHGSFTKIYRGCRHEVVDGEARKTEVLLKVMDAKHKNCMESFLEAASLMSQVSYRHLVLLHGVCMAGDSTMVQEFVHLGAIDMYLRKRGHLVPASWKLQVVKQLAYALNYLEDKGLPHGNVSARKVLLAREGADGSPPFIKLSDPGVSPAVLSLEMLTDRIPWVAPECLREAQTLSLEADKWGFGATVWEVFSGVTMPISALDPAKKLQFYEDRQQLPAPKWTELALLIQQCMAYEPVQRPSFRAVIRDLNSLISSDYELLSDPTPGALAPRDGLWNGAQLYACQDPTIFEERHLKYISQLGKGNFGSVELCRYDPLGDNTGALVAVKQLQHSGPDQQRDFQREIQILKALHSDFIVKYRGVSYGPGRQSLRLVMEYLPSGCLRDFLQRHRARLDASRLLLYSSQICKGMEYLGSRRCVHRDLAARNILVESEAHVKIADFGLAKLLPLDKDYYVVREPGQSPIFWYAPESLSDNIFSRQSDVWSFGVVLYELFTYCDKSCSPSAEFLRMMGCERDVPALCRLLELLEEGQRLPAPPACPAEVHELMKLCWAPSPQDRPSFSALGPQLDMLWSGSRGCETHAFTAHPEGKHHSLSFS
How it was run: (§1)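 Purified kinase enzyme inhibition, reported as IC50 in µM. Each value is the mean of three independent experiments.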

[4] = target: Tyrosine-protein kinase Fgr (Homo sapiens, UniProt P09769); assay: Inhibitory activity against Fgr kinase
Chain of Tyrosine-protein kinase Fgr (P09769 whole entry): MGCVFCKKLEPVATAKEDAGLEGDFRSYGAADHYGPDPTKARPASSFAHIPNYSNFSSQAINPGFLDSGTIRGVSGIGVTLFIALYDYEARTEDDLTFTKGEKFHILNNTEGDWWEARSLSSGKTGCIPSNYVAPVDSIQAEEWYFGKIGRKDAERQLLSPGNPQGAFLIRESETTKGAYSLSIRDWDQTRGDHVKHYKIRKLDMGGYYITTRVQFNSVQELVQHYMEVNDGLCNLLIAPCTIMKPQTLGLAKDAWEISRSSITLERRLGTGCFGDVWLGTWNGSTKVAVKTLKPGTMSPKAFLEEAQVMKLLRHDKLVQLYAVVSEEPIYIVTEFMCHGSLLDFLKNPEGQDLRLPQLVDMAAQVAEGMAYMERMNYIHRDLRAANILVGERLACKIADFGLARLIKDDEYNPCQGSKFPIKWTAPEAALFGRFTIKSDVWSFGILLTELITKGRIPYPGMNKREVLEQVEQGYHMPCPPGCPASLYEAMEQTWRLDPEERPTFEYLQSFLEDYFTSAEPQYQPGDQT
How it was run: (§2)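 Kinase selectivity panel: IC50 for inhibition of each isolated kinase enzyme, reported as the mean of three experiments.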

[5] = target: Tyrosine-protein kinase HCK (Homo sapiens, UniProt P08631); assay: inhibitory activity against Hck kinase
Chain of Tyrosine-protein kinase HCK (P08631 whole entry): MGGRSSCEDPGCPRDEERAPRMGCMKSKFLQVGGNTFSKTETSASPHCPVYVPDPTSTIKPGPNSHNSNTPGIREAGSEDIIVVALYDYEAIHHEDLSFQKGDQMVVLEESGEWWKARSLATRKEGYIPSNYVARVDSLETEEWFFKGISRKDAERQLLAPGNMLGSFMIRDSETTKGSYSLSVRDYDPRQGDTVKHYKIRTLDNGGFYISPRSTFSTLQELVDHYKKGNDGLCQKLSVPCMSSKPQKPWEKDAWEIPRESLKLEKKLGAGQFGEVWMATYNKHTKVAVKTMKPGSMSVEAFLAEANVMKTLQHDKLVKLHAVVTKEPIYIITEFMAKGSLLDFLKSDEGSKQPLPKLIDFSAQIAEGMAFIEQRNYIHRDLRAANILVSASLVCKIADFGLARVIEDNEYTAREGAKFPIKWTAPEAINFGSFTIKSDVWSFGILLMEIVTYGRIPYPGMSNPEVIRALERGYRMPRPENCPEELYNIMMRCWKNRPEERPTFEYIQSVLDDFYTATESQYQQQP

[6] = target: Cyclin-dependent kinase 2 (Homo sapiens, UniProt P24941); assay: Inhibitory activity against Cyclin-dependent kinase 2
[7] = target: Cyclin-dependent kinase 4 (Homo sapiens, UniProt P11802); assay: Inhibitory activity against Cyclin-dependent kinase 4; how it was run: as §2
Chain of Cyclin-dependent kinase 4 (P11802 whole entry): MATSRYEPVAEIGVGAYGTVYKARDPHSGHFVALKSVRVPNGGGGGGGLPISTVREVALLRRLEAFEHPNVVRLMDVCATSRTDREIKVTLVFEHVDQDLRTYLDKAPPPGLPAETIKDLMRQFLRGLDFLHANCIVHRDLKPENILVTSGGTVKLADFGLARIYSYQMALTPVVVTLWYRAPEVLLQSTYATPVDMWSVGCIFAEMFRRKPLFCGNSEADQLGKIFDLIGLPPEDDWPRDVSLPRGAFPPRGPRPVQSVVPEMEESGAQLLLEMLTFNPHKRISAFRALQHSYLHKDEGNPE

[8] = target: Proto-oncogene tyrosine-protein kinase Src (Homo sapiens, UniProt P12931); assay: Inhibitory activity against Src tyrosine kinase; how it was run: as §1
Chain of Proto-oncogene tyrosine-protein kinase Src (P12931 2-536 limits assumed): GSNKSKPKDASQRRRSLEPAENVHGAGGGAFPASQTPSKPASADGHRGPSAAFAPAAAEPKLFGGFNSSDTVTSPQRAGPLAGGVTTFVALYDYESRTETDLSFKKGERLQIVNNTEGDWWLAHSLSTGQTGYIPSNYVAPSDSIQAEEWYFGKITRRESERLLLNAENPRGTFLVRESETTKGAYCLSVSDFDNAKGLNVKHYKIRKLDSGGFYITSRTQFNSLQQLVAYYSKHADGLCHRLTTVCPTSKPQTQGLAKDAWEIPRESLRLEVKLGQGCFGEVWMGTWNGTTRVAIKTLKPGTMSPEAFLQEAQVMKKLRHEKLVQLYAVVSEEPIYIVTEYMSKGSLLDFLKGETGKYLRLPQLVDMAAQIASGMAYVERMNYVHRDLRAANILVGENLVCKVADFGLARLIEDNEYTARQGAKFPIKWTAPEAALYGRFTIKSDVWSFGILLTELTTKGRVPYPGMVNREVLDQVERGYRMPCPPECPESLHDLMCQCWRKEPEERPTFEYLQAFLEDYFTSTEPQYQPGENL

[9] = target: Vascular endothelial growth factor receptor 2 (Homo sapiens, UniProt P35968); assay: inhibitory activity against Vascular endothelial growth factor receptor 2; how it was run: as §2
Chain of Vascular endothelial growth factor receptor 2 (P35968 whole entry): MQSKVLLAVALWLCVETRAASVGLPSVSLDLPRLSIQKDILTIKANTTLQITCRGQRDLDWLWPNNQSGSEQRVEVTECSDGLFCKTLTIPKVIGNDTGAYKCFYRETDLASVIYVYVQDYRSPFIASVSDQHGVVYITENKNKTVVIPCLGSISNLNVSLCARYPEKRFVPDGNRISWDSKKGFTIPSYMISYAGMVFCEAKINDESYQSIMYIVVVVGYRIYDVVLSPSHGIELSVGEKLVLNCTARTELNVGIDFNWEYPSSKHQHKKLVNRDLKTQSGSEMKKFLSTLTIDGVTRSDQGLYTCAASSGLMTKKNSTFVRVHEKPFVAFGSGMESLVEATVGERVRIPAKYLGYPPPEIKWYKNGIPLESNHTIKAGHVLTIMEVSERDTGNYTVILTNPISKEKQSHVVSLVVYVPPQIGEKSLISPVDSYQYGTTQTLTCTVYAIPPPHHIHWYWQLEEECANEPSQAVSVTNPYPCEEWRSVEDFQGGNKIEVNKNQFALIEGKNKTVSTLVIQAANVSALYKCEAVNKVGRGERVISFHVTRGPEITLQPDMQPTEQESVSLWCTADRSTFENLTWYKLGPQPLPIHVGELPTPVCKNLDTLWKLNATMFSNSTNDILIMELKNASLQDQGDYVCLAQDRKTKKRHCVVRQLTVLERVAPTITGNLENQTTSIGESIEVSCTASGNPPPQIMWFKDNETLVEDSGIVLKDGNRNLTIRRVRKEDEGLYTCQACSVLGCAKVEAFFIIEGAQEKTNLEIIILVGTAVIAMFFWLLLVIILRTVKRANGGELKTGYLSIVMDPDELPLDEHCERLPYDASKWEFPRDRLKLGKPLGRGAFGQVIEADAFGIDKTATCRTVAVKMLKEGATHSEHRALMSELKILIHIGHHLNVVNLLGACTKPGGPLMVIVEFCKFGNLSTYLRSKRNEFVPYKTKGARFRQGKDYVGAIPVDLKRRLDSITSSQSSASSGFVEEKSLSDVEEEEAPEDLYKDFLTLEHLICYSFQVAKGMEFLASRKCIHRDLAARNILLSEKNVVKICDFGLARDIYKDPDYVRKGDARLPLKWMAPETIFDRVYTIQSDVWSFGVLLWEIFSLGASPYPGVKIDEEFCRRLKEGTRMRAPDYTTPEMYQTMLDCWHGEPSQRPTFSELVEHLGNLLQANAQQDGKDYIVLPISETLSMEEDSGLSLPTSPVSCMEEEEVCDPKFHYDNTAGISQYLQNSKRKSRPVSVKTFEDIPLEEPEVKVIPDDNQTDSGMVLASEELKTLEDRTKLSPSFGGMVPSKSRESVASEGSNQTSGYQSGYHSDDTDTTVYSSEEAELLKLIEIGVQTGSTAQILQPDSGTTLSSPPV

[10] = Inhibitory activity against Fibroblast growth factor receptor 1
How it was run: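 Enzyme IC50 was measured within a kinase selectivity panel and is reported as the mean of three experiments.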

[11] = Plasma protein binding in mouse was determined; assay type: ADME, cell-free
[12] = organism: Rattus norvegicus; assay: Dose required for inhibition of paw swelling in rat adjuvant rheumatoid arthritis model; significant reduction observed after 24 hrs; assay type: functional
[13] = organism: Rattus norvegicus; assay: Dose required for inhibition of paw swelling in rat adjuvant rheumatoid arthritis model; significant reduction observed after 7 days; assay type: functional
[14] = Mean residence time was determined in rats at a single dose of 10 mg/kg i.v. and p.o.; assay type: ADME, organism-based; design: dose 10 mg/kg, route oral; details: rat, in vivo, po
[15] = Half-life was determined in rats at a single dose of 10 mg/kg i.v. and p.o.; assay type: ADME, organism-based; design: dose 10 mg/kg, route oral; details: rat, in vivo, po
[16] = Plasma clearance was determined in rats at a single dose of 10 mg/kg i.v. and p.o.; assay type: ADME, organism-based; design: dose 10 mg/kg, route oral; details: rat, in vivo, po
[17] = Time required to reach the maximum plasma concentration was determined in rats at a single dose of 10 mg/kg i.v. and p.o.; assay type: ADME, organism-based; design: dose 10 mg/kg, route oral; details: rat, po
[18] = Oral bioavailability was determined in rats at a single dose of 10 mg/kg i.v. and p.o.; assay type: ADME, organism-based; details: rat, in vivo
[19] = Maximum plasma concentration was determined in rats at a single dose of 10 mg/kg i.v. and p.o.; assay type: ADME, organism-based; design: dose 10 mg/kg, route oral; details: rat, po
[20] = target: Receptor tyrosine-protein kinase erbB-2 (Homo sapiens, UniProt P04626); assay: Inhibitory activity against HER2 kinase; how it was run: as §2
Chain of Receptor tyrosine-protein kinase erbB-2 (P04626 whole entry): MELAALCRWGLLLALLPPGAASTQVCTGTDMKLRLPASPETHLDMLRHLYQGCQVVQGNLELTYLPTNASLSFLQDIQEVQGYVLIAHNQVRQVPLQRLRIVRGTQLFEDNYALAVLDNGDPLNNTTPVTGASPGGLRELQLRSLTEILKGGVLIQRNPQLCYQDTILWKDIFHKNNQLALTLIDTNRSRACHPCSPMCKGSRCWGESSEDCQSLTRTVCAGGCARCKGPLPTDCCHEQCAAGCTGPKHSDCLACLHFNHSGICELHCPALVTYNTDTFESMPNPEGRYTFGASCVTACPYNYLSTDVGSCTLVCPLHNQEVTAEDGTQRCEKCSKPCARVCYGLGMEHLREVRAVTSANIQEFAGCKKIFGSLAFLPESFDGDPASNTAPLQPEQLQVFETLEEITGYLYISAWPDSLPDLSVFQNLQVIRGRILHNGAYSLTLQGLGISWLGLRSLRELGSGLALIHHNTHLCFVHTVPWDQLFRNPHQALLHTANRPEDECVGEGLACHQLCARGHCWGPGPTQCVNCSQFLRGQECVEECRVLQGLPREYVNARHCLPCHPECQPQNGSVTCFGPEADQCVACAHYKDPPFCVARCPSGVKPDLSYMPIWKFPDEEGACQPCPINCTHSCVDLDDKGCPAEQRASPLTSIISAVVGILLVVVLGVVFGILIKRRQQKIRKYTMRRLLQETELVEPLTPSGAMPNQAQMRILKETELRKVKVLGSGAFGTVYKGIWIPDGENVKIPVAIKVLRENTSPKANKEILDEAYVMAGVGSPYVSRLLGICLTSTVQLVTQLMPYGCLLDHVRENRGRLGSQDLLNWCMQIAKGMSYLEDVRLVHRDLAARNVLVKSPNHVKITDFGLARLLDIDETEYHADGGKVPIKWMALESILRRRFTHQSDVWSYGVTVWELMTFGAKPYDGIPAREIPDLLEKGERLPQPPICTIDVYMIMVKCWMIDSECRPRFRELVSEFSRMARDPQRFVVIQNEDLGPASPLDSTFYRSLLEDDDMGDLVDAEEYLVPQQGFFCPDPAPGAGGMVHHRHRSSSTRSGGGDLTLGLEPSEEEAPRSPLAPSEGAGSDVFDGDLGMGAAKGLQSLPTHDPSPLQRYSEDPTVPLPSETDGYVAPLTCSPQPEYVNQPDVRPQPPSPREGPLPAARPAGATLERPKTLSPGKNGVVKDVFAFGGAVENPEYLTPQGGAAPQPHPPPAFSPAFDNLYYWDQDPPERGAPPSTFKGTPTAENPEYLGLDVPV

Compound | IC50 [1] [nM] | IC50 [2] [nM] | also measured
Cc1cccc(Cl)c1NC(=O)c1cnc(NC(=O)C2CC2)s1 | 35 | – | –
Cc1cccc(Cl)c1NC(=O)c1cnc(Nc2cccc(N3CCN[C@@H](C)C3)n2)s1 | < 1 | 6 | –
Cc1cccc(Cl)c1NC(=O)c1cnc(Nc2ccccc2)s1 | 0.6 | 210 | –
Cc1cccc(Cl)c1NC(=O)c1cnc(Nc2ccnnc2)s1 | 4 | 350 | –
Cc1cccc(Cl)c1NC(=O)c1cnc(Nc2cc(NCCN3CCCC3)ncn2)s1 | 0.4 | 19 | Ki [1]: 0.06 nM
Cc1cccc(Cl)c1NC(=O)c1cnc(Nc2cccc(NCCN3CCOCC3)n2)s1 | < 1 | 11 | –
Cc1cc(C)nc(Nc2ncc(C(=O)Nc3c(C)cccc3Cl)s2)n1 | 50 | – | –
Cc1ccnc(Nc2ncc(C(=O)Nc3c(C)cccc3Cl)s2)c1 | 0.5 | 85 | –
Cc1cccc(Cl)c1NC(=O)c1cnc(NC2CCCCC2)s1 | 374 | – | –
Cc1cccc(Cl)c1NC(=O)c1cnc(Nc2cc(NCCN3CCOCC3)ncn2)s1 | 4 | 17 | –
Cc1cc(C)nc(Nc2ncc(C(=O)Nc3c(C)cccc3Cl)s2)c1 | 4 | – | –
Cc1cccnc1Nc1ncc(C(=O)Nc2c(C)cccc2Cl)s1 | 7.3 | 365 | –
Cc1cccc(Cl)c1NC(=O)c1cnc(Nc2cc(N3CCOCC3)ncn2)s1 | < 1 | 3 | –
Cc1cccc(Cl)c1NC(=O)c1cnc(Nc2cccnc2)s1 | 6.7 | – | –
Cc1cc(C)cc(Nc2ncc(C(=O)Nc3c(C)cccc3Cl)s2)c1 | 2 | 883 | –
Cc1cccc(Cl)c1NC(=O)c1cnc(Nc2ccccn2)s1 | 1.2 | – | –
Cc1cccc(Cl)c1NC(=O)c1cnc(Nc2ccncc2)s1 | 10 | – | –
Cc1ccc(Nc2ncc(C(=O)Nc3c(C)cccc3Cl)s2)nc1 | 1.1 | 156 | –
Cc1cc(N(C)c2ncc(C(=O)Nc3c(C)cccc3Cl)s2)nc(C)n1 | 2340 | – | –
Cc1cc(Nc2ncc(C(=O)Nc3c(C)cccc3Cl)s2)nc(C)n1 | 1.2 | 80 | IC50 [3]: 6 nM; IC50 [4]: < 1 nM; IC50 [5]: 2 nM; IC50 [6]: > 25000 nM; IC50 [7]: > 25000 nM; IC50 [8]: < 1 nM; Ki [1]: 0.13 nM; IC50 [9]: > 10000 nM; IC50 [10]: > 10000 nM; Binding [11]: 93.6%; Dose [12]: 3 mg/kg; Dose [13]: 1 mg/kg; MRT [14]: 4 h; half-life [15]: 4 h; Cl [16]: 29 mL/min/kg; Tmax [17]: 1 h; bioavailability [18]: 65%; Cmax [19]: 2000 nM; IC50 [20]: 5200 nM
Cc1cc(Nc2ncc(C(=O)N(C)c3c(C)cccc3Cl)s2)nc(C)n1 | 277 | – | –
Cc1cccc(Nc2ncc(C(=O)Nc3c(C)cccc3Cl)s2)n1 | < 1 | 106 | –
